According to ChEMBL document CHEMBL3286243, “Polyhydroxyanthraquinones as quorum sensing inhibitors from the guttates of Penicillium restrictum and their analysis by desorption electrospray ionization mass spectrometry” (J Nat Prod, 2014):
Positions of bridges follow the written chain, without caps; N, C: chain ends. Residues, ends and D or L forms follow the SMILES beside them.

Target: T1, Accessory gene regulator protein A (Staphylococcus aureus) (UniProt P0A0I7)
T1 sequence (whole entry): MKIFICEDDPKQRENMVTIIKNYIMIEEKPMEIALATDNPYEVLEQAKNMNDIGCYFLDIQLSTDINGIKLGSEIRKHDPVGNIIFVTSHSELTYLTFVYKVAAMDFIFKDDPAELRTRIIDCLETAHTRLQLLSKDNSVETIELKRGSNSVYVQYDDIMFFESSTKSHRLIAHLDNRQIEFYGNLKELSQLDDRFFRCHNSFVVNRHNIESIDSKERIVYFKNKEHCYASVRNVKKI
Assay: Inhibition of AGR quorum sensing system-mediated delta toxin production in methicillin-resistant Staphylococcus aureus AH2759 incubated for 15 hrs by Western blotting analysis
How it was run: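 Cultures from the agr P3-lux plate were pooled and filtered (0.22 μm). Medium (2.5 μL) was run on 15% SDS-PAGE and transferred to PVDF. Blots were blocked overnight at 4 °C in milk/BSA in TBST, then probed 1 h at rt with rabbit anti-delta toxin (1:2000) and HRP anti-rabbit (1:10 000). Detection was chemiluminescence on X-ray film. AIP-2-treated cultures were included.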

SMILES	inhibition
CC(C)C[C@@H]1NC(=O)[C@H](CO)NC(=O)[C@H](CO)NC(=O)[C@@H](NC(=O)[C@H](C)NC(=O)[C@H](CC(N)=O)NC(=O)[C@@H](NC(=O)CN)C(C)C)CSC(=O)[C@H](Cc2ccccc2)NC1=O (H-GVNACSSLF; thioester 5-C)	Dose-dependent effect
O=C(O)c1cc(O)c2c(c1)C(=O)c1cc(O)c(O)c(O)c1C2=O	Dose-dependent effect
O=C1c2cc(O)cc(O)c2C(=O)c2c(O)cc(CO)cc21	Dose-dependent effect
CC(=O)C(O)c1cc(O)c2c(c1)C(=O)c1cc(O)cc(O)c1C2=O (centres undefined)	Dose-dependent effect
